The values below come from article PMC7184160 (EBioMedicine, 2020).

Where two headings read alike, the source gives them in different places.

The test system of series [1] is metastatic RCC. To be noted: range over the agents, cited from earlier work.
For series [2] the following is noted: cited from earlier work.
Series [3] relates to VEGFR2 (KDR), PDGFR, Flt3 and c-Kit. To be noted: range over VEGFR2 (KDR), ref unpublished data; cited from earlier work.
The nature of series [4]: plasma pharmacokinetics of vorolanib, X-297 and everolimus. The format is in vivo. To be noted: human, oral, t1/2z (half-life), range over cohorts, first single dose, vorolanib 100–200 mg in combination with everolimus 5 mg.
The conditions of series [5]: cited from earlier work. This is another data set of the same source.
A short description of series [6]: phase 1 safety and tolerability of vorolanib plus everolimus. It is filed as in vivo, human. Conditions: in the combination, 22 patients. The essentials:
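Open-label, single-centre 3+3 escalation in Chinese patients with advanced ccRCC after failed standard therapy. Oral test compound at 100, 150 or 200 mg daily, given 4 h after partner drug at a fixed 5 mg daily, in 28-day cycles. AEs graded by CTCAE v4.03. Allowed changes: stepwise reduction 200→150→100 mg/day, partner drug 5 mg every other day, and interruption up to 4 weeks.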

The test system of series [7] is metastatic RCC. To be noted: phase II, advanced RCC after one previous antiangiogenic therapy; cited from earlier work.
For series [8] the following is noted: cited from earlier work. This is another data set of the same source.
For series [9] the following is noted: cited from earlier work. The source holds these as a separate data set.
Where [10] appears, read: established second-line monotherapies, Discussion.
The mark [11] stands for this setting: second-line options for metastatic RCC.
Setting [12] is: monotherapy 50–800 mg once daily.

Consider `COc1cc2nccc(Oc3ccc(NC(=O)C4(C(=O)Nc5ccc(F)cc5)CC4)cc3)c2cc1OC` [cabozantinib], for which the “median PFS” value in the series on metastatic RCC [1] (setting [10]) is 4.4–8.3 months; in the series on metastatic RCC [1] (setting [11]), 3.8–7.4 months.

As a reminder, the IC50 is the concentration that inhibits the measured activity by half. What is called half-life is the time in which the quantity being followed falls by half. Regarding `Cc1[nH]c(/C=C2\C(=O)Nc3ccc(F)cc32)c(C)c1C(=O)N[C@H]1CCN(C(=O)N(C)C)C1` [vorolanib, Vorolanib], in series [2] (setting [12]), the “grade 4 AEs or deaths related to vorolanib” value is on record as “no grade 4 AEs or deaths related to vorolanib was reported” and the “treatment-related grade 3 adverse event proteinuria” value is 4%. In addition, in series [2] (monotherapy tablet once daily), the “apparent saturation of absorption (dose)” value is 400 to 800 mg. Also, the MTD result in [2] (monotherapy tablet, dose range 50–800 mg once daily, solid tumors) is listed as “not achieved”. Moreover, the “maximum tolerated dose (MTD)” value in series [2] (monotherapy, dose range 20 to 400 mg daily) is reported as “without achieving the most tolerated dose (MTD)”. Also, in series [2] (once daily, patients with advanced cancer), the “recommended dose of monotherapy” value is recorded as 400 mg. In addition, in [3], the IC50 was 0.13 to 1.12 nM. The half-life in [4] lay within 4.74 to 12.9 h. The “patients with grade 3 or higher events” value in series [5] (across 100 to 250 mg dose cohort) is reported as 7 out of 19. Besides, in [5], the “recommended dose for monotherapy” value is 200 mg. Moreover, the MTD entry in series [5] (monotherapy 50–250 mg once daily, Chinese patients) is reported as “not achieved”. In addition, the “dose-limited toxicity (DLT)” value in series [5] (monotherapy, China) is “No dose-limited toxicity (DLT) was observed”. Further, in series [6], the “patients with dose interruption” value is reported as “fourteen” and the “patients with dose reduction” value is “four”.

Take `CNC(=O)c1ccccc1Sc1ccc2c(/C=C/c3ccccn3)n[nH]c2c1` [axitinib]: the “median PFS” value in the series on metastatic RCC [1] (setting [10]) is reported as 4.4–8.3 months; with metastatic RCC [1] (setting [11]), 3.8–7.4 months.

As for `CO[C@H]1C[C@@H]2CC[C@@H](C)[C@@](O)(O2)C(=O)C(=O)N2CCCC[C@H]2C(=O)O[C@H]([C@H](C)C[C@@H]2CC[C@@H](OCCO)[C@H](OC)C2)CC(=O)[C@H](C)/C=C(\C)[C@@H](O)[C@@H](OC)C(=O)[C@H](C)C[C@H](C)/C=C/C=C/C=C/1C` [everolimus], the “median PFS” value in the series on metastatic RCC [7] is 5.5 months; in the series on metastatic RCC [1] (setting [10]), 4.4–8.3 months; with metastatic RCC [1] (setting [11]) it was 3.8–7.4 months. In series [8], the “patients with grade 3 and 4 events” value is 50%. For the same compound, the “patients with dose interruption” value in [6] is “eight”.

With `COc1cc2nccc(Oc3ccc(NC(=O)NC4CC4)c(Cl)c3)c2cc1C(N)=O` [lenvatinib], the “median PFS” value in the series with metastatic RCC [7] is recorded as 7.4 months.

On to nivolumab, for which the “median PFS” value in the series with metastatic RCC [1] (setting [10]) is on record as 4.4–8.3 months; in the series with metastatic RCC [1] (setting [11]) it was 3.8–7.4 months.

Take `CCN(CC)CCNC(=O)c1c(C)[nH]c(/C=C2\C(=O)Nc3ccc(F)cc32)c1C` [sunitinib]: in series [9], the “grade 3/4 AE diarrhea” value is 5%, the “grade 3/4 AE fatigue” value is 7%, the “grade 3/4 AE hand-foot syndrome” value is recorded as 5% and the “grade 3/4 AE hypertension” value is 8%. For the same compound, in [9], the “grade 3/4 AE increased lipase” value was 13%, the “grade 3/4 AE lymphopenia” value is on record as 12%, the “grade 3/4 AE neutropenia” value is on record as 11% and the “grade 3/4 AE vomiting” value is reported as 4%.
